Measurements: ChEMBL document CHEMBL1154931, “Exploration of a new series of PAR1 antagonists” (Bioorg Med Chem Lett, 2010)
The source made the active and inactive calls. No cut-off for these calls is given here.

Legend:
[1] = molecular target: T1, Proteinase-activated receptor 1 (Homo sapiens) (UniProt P25116); assay: Antagonist activity at PAR1 expressed in CHO cells assessed as inhibition of SFLLR-NH2-induced calcium release at 10 uM by FLIPR assay; type: functional, cell-based
T1 sequence (whole entry): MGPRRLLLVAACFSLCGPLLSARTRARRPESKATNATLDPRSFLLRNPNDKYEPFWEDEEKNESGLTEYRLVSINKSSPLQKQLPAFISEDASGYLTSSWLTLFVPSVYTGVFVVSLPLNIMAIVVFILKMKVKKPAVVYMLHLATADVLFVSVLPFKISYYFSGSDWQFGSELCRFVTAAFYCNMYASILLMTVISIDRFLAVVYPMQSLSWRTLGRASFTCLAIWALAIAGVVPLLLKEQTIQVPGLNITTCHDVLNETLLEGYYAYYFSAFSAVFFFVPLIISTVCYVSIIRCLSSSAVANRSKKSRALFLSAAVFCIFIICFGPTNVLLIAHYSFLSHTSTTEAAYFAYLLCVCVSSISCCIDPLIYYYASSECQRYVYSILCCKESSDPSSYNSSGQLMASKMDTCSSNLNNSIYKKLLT
How it was run: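 Calcium release triggered by 1 µM SFLLR-NH₂; test compound at 10 µM, read as % inhibition of the agonist response. Values are mean SEM of at least two independent determinations, each run in triplicate.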

[2] = molecular target: T2, Proteinase-activated receptor 1 (Homo sapiens, UniProt P25116); assay: (§1) Antagonist activity at PAR1 expressed in CHO cells assessed as inhibition of SFLLR-NH2-induced calcium release by FLIPR assay; type: functional, cell-based; settings: read-out: pA2 (converted)
T2 sequence (P25116 whole entry): T1 sequence (whole entry)
How it was run: (§2)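 Concentration-response study in the same calcium-release screen, with release induced by 1 µM SFLLR-NH₂. Used to separate partial from fully competitive antagonists; pA₂ was derived for full antagonists only.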

[3] = Antiaggregatory activity in human platelets assessed as inhibition of SFLLR-induced aggregation; type: functional, Platelet
[4] = tested on: Rattus norvegicus; assay: Antithrombotic activity in rat assessed as increase in occlusion time of arteriovenous shunt at 1.25 mg/kg, iv; type: functional
How it was run: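 Arteriovenous extracorporeal shunt in anesthetized rats, compound dosed at 1.25 mg/kg. Read-out is % increase of occlusion time.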

[5] = molecular target: T1, Proteinase-activated receptor 1 (Homo sapiens); assay: as §1; type: functional, cell-based; how it was run: as §2

Row | Structure (SMILES) | inhibition [1] | also measured
1 | Cc1cccc(-c2ccc(C(=O)/C=C/c3c(F)cccc3F)cn2)c1C | 74% | –
2 | N#Cc1ccccc1/C=C\C(=O)N1CCC(N(Cc2ccc(F)cc2)Cc2ccccn2)C(F)C1 (stereo not drawn) | 68% | Kb [2]: 589 nM; pKb [3]: 5.68; Activity [4]: 53%
3 | N#Cc1ccccc1/C=C/C(=O)N1CCC(N(Cc2ccc(F)cc2)Cc2ccccn2)C(F)C1 (stereo not drawn) | 33% | –
4 | O=C(/C=C/c1c(F)cccc1F)c1ccc(N2CCCC2)nc1 | 20% | –
5 | Cc1cccc(-c2ccc(C(=O)/C=C/c3ccccc3Cl)cn2)c1C | 32% | –
6 | O=C(/C=C\c1c(F)cccc1F)N1CCC(NCc2ccc(F)cc2)C(F)C1 (stereo not drawn) | 25% | –
7 | O=C(/C=C\c1ccccc1Cl)N1CCC(N(Cc2ccc(F)cc2)Cc2ccccn2)C(F)C1 (stereo not drawn) | 23% | –
8 | N#Cc1ccccc1/C=C/C(=O)c1ccc(N2CC=CC2)cn1 | 52% | –
9 | O=C(/C=C/c1c(F)cccc1F)c1ccc(N2CC=CC2)cn1 | 60% | –
10 | N#Cc1ccccc1/C=C/C(=O)c1ccc(NC2CCCC2)nc1 | 84% | Kb [2]: 933 nM; pKb [3]: 5.05; Activity [4]: 28%
11 | O=c1c(/C=C/c2ccccc2Cl)c(N2CCN(CC3CCCCC3)CC2)c1=O | 41% | –
12 | Cc1cccc(-c2ccc(C(=O)/C=C/c3c(F)cccc3F)nc2)c1C | 40% | –
13 | O=C(/C=C/c1ccccc1Cl)c1ccc(NC2CCCCC2)nc1 | 97% | pA2 [5]: Active
14 | N#Cc1ccccc1/C=C/c1c(N2CCN(CC3CCCCC3)CC2)c(=O)c1=O | 84% | Kb [2]: 427 nM; pKb [3]: 4
15 | O=C(/C=C/c1ccccc1Cl)N1CCN(Cc2ccc(F)cc2)CC1 | 93% | Kb [2]: 380 nM; pKb [3]: 5.52; Activity [4]: 28%
16 | N#Cc1ccccc1/C=C/C(=O)c1ccc(NC2CCCCC2)nc1 | 53% | –
17 | O=C(/C=C/c1ccccc1Cl)c1ccc(NC2CCCC2)nc1 | 11% | –
18 | O=C(/C=C/c1c(F)cccc1F)N1CCC(NCc2ccc(F)cc2)CC1 | 0% | –
19 | N#Cc1ccccc1/C=C\C(=O)N1CCC(NCc2ccc(F)cc2)C(F)C1 (stereo not drawn) | 40% | –
20 | O=C(/C=C/c1c(F)cccc1F)c1ccc(NC2CCCCC2)nc1 | 41% | –

Now from value to compound, other results behind:

Row | inhibition [1] | Structure (SMILES) | also measured
21 | 16% | O=C(C1=Cc2ccccc2OC1)N1CCN(Cc2ccc(F)cc2)CC1 | –
22 | 2% | O=C(c1cc2ccccc2[nH]1)N1CCN(Cc2ccccc2)CC1 | –
23 | 85% | O=C(/C=C\c1ccccc1Cl)N1CCC(Nc2ccc(F)cc2)C(F)C1 (stereo not drawn) | Kb [2]: 389 nM; pKb [3]: 4
24 | 85% | O=c1c(/C=C/c2ccccc2Cl)c(N2CCN(Cc3ccccc3)CC2)c1=O | pA2 [5]: Active
25 | 97% | N#Cc1ccccc1/C=C/c1c(N2CCN(Cc3ccsc3)CC2)c(=O)c1=O | Kb [2]: 389 nM; pKb [3]: 4
26 | 11% | Cn1c(C(=O)N2CCN(Cc3ccccc3)CC2)cc2ccccc21 | –
27 | 1% | O=C(c1cc2ccccc2o1)N1CCN(Cc2ccccc2)CC1 | –
28 | 27% | O=c1c(/C=C/c2ccccc2Cl)c(N2CCN(Cc3ccsc3)CC2)c1=O | –
29 | 13% | O=C(/C=C/c1ccccc1Cl)c1ccc(N2CC=CC2)cn1 | –
30 | 23% | O=c1c(/C=C/c2ccccc2Cl)c(N2CCN(Cc3ccc(F)cc3)CC2)c1=O | –
31 | 4% | O=C(c1cc2c(F)cccc2s1)N1CCN(Cc2ccccc2)CC1 | –
